Data on one molecule can be found in ChEMBL document CHEMBL3351385, “Synthesis and preliminary mechanistic evaluation of 5-(p-tolyl)-1-(quinolin-2-yl)pyrazole-3-carboxylic acid amides with potent antiproliferative activity on human cancer cell lines” (Eur J Med Chem, 2014).

In experiment [1] the test system is Huh-7. Put plainly: Induction of cell death in human HuH7 cells assessed as nuclear condensation at cytotoxic IC50 level after 72 hrs by Hoechst 33258 staining based […]. The class given is functional. The gist of the method: (§1)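 Cells were washed in cold PBS, fixed 10 min in cold methanol and stained with Hoechst 33258 at 3 µg/mL for 5 min in the dark. Nuclear condensation and fragmentation were examined by fluorescence microscopy at 40×.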

Experiment [2] addresses Ribosomal protein S6 kinase alpha-5 (Homo sapiens) (UniProt O75582). Put plainly: Inhibition of MSK1 (unknown origin) assessed as remaining enzyme activity at 10 uM by radioactive [33P]-ATP filter binding assay.
In experiment [3] the target is Tubulin (Homo sapiens) (UniProt P68371+Q9H4B7+P0DPH7+P68366+Q13509+Q71U36+P04350+Q3ZCM7+P07437+P68363+Q9BQE3+Q6PEY2+Q13885+Q9BVA1+Q9BUF5). Put plainly: Inhibition of tubulin polymerization (unknown origin). The class given is protein-complex assay.
Experiment [4] deals with Tyrosine-protein kinase Lck (Homo sapiens) (UniProt P06239). As to the kind of experiment: Inhibition of LCK (unknown origin) assessed as remaining enzyme activity at 10 uM by radioactive [33P]-ATP filter binding assay.
For experiment [5], the target named is Tau-tubulin kinase 2 (Homo sapiens) (UniProt Q6IQ55). As to the kind of experiment: Inhibition of TTBK2 (unknown origin) assessed as remaining enzyme activity at 10 uM by radioactive [33P]-ATP filter binding assay.
Experiment [6] concerns the target Inhibitor of nuclear factor kappa-B kinase subunit beta (Homo sapiens) (UniProt O14920). Put plainly: Inhibition of IKKbeta (unknown origin) assessed as remaining enzyme activity at 10 uM by radioactive [33P]-ATP filter binding assay.
The target in experiment [7] is Tyrosine-protein kinase BTK (Homo sapiens) (UniProt Q06187). Put plainly: Inhibition of BTK (unknown origin) assessed as remaining enzyme activity at 10 uM by radioactive [33P]-ATP filter binding assay. The gist of the method:
(§2)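 A single 10 µM concentration was tested across a 140-kinase panel. Activity was measured by a radioactive 33P-ATP filter-binding assay run at the International Center for Kinase Profiling, University of Dundee.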

For experiment [8], the target named is Serine/threonine-protein kinase PAK 4 (Homo sapiens) (UniProt O96013). Put plainly: Inhibition of PAK4 (unknown origin) assessed as remaining enzyme activity at 10 uM by radioactive [33P]-ATP filter binding assay.
Experiment [9] concerns the target Mitogen-activated protein kinase kinase kinase 5 (Homo sapiens) (UniProt Q99683). Put plainly: Inhibition of ASK1 (unknown origin) assessed as remaining enzyme activity at 10 uM by radioactive [33P]-ATP filter binding assay. In a few lines: as §2
Experiment [10] is described as follows: Cytotoxicity against human HCT116 cells after 72 hrs by SRB assay. The class given is functional, cell-based. Conditions: HCT-116, 72 h. The gist of the method:
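Cells kept in DMEM with 10% FCS and penicillin/streptomycin at 37°C, 5% CO2. 2000–3000 cells/well were seeded, and medium was refreshed the next day. DMSO solutions were added over 2.5–40 µM with matched DMSO-only controls for 72 h. Cells were then TCA-fixed, stained with 0.4% SRB in 1% acetic acid, solubilized in 10 mM Tris pH 8 and read at 515 nm. Data were normalized to DMSO wells and expressed as mean ±SD.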
(Sulforhodamine B stains cellular protein and so reports cell mass.)

For experiment [11], the target named is Aurora kinase A (Homo sapiens) (UniProt O14965). Put plainly: Inhibition of Aurora A (unknown origin) assessed as remaining enzyme activity at 10 uM by radioactive [33P]-ATP filter binding assay. In a few lines:
as §2

The target of experiment [12] is Dual specificity mitogen-activated protein kinase kinase 6 (Homo sapiens) (UniProt P52564). Put plainly: Inhibition of MKK6 (unknown origin) assessed as remaining enzyme activity at 10 uM by radioactive [33P]-ATP filter binding assay.
The target of experiment [13] is Tyrosine-protein kinase Yes (Homo sapiens) (UniProt P07947). Put plainly: Inhibition of YES1 (unknown origin) assessed as remaining enzyme activity at 10 uM by radioactive [33P]-ATP filter binding assay.
In experiment [14] the target is Tyrosine-protein kinase ZAP-70 (Homo sapiens) (UniProt P43403). Put plainly: Inhibition of ZAP70 (unknown origin) assessed as remaining enzyme activity at 10 uM by radioactive [33P]-ATP filter binding assay.
Experiment [15] addresses Serine/threonine-protein kinase STK11 (Homo sapiens) (UniProt Q15831). As to the kind of experiment: Inhibition of LKB1 (unknown origin) assessed as remaining enzyme activity at 10 uM by radioactive [33P]-ATP filter binding assay.
Experiment [16] has as its target Mitogen-activated protein kinase 7 (Homo sapiens) (UniProt Q13164). Put plainly: Inhibition of ERK5 (unknown origin) assessed as remaining enzyme activity at 10 uM by radioactive [33P]-ATP filter binding assay. The gist of the method: as §2
Experiment [17] relates to Huh-7. Put plainly: Induction of cell death in human HuH7 cells assessed as DNA fragmentation at cytotoxic IC50 level after 72 hrs by Hoechst 33258 staining based […]. Format: functional. The gist of the method:
as §1

Experiment [18] concerns the target Ephrin type-B receptor 4 (Homo sapiens) (UniProt P54760). As to the kind of experiment: Inhibition of EPHB4 (unknown origin) assessed as remaining enzyme activity at 10 uM by radioactive [33P]-ATP filter binding assay. The gist of the method:
as §2

The target of experiment [19] is Serine/threonine-protein kinase Nek6 (Homo sapiens) (UniProt Q9HC98). As to the kind of experiment: Inhibition of NEK6 (unknown origin) assessed as remaining enzyme activity at 10 uM by radioactive [33P]-ATP filter binding assay.
The target of experiment [20] is SRSF protein kinase 1 (Homo sapiens) (UniProt Q96SB4). As to the kind of experiment: Inhibition of SRPK1 (unknown origin) assessed as remaining enzyme activity at 10 uM by radioactive [33P]-ATP filter binding assay.
In experiment [21] the target is Serine/threonine-protein kinase Nek2 (Homo sapiens) (UniProt P51955). Put plainly: Inhibition of NEK2A (unknown origin) assessed as remaining enzyme activity at 10 uM by radioactive [33P]-ATP filter binding assay.
Experiment [22] concerns the target Serine/threonine-protein kinase 26 (Homo sapiens) (UniProt Q9P289). As to the kind of experiment: Inhibition of MST4 (unknown origin) assessed as remaining enzyme activity at 10 uM by radioactive [33P]-ATP filter binding assay.

The source made the active and inactive calls. No cut-off for these calls is given here.

Sequence of Tyrosine-protein kinase Yes (Homo sapiens) (P07947 2-543 limits assumed): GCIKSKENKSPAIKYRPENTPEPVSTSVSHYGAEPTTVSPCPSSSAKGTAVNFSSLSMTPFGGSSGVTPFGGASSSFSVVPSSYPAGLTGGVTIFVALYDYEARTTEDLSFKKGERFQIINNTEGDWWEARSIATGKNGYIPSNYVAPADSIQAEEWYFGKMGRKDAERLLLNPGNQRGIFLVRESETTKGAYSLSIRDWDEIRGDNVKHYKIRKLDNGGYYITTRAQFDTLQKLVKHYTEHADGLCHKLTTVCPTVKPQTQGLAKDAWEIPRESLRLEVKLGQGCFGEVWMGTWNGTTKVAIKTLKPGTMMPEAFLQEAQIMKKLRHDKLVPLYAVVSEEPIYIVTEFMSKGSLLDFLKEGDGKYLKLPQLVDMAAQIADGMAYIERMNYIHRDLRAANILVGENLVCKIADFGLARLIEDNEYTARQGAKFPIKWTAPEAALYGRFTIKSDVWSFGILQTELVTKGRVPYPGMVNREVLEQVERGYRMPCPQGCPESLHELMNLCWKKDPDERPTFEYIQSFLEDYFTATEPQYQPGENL
Sequence of Dual specificity mitogen-activated protein kinase kinase 6 (Homo sapiens) (P52564 whole entry): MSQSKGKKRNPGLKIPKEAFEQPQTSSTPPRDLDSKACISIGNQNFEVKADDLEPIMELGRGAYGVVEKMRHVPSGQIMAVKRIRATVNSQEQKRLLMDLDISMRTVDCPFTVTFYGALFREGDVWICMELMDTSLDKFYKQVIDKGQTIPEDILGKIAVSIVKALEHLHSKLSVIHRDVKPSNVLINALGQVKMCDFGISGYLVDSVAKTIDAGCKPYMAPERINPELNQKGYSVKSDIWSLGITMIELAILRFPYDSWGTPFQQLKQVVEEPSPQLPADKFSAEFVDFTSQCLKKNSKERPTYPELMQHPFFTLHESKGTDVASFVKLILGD
Sequence of Mitogen-activated protein kinase 7 (Homo sapiens) (Q13164 2-816 limits assumed): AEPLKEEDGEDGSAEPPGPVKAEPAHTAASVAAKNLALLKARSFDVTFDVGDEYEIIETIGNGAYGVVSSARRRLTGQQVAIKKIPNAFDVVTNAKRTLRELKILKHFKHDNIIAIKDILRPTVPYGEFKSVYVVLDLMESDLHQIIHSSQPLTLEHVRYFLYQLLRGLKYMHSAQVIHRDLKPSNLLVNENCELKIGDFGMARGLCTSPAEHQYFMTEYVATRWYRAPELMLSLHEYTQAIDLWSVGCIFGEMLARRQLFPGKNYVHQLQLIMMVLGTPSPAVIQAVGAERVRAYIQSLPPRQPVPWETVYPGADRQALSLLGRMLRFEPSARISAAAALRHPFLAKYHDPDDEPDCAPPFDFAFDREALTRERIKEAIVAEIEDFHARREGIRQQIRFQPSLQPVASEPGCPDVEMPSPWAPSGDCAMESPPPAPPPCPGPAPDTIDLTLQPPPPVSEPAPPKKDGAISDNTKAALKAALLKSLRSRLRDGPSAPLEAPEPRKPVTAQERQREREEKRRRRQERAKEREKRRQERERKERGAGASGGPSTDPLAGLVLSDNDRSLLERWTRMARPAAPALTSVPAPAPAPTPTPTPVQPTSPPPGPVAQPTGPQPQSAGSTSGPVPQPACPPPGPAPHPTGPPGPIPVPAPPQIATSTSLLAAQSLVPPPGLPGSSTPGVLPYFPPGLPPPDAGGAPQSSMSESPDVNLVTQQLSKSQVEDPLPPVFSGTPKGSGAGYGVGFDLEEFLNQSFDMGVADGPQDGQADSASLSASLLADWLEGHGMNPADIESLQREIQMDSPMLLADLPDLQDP
Sequence of Aurora kinase A (Homo sapiens) (O14965 whole entry): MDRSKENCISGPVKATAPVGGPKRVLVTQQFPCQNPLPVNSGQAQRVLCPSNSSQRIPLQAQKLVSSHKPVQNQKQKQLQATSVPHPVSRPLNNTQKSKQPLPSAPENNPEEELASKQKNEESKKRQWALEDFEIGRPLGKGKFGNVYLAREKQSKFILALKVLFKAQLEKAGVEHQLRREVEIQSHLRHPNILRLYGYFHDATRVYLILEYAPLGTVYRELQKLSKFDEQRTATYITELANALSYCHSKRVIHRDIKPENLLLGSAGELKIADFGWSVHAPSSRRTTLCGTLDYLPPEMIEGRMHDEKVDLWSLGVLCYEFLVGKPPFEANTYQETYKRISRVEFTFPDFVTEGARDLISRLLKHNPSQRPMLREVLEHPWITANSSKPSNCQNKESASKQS
Sequence of Serine/threonine-protein kinase 26 (Homo sapiens) (Q9P289 2-416 limits assumed): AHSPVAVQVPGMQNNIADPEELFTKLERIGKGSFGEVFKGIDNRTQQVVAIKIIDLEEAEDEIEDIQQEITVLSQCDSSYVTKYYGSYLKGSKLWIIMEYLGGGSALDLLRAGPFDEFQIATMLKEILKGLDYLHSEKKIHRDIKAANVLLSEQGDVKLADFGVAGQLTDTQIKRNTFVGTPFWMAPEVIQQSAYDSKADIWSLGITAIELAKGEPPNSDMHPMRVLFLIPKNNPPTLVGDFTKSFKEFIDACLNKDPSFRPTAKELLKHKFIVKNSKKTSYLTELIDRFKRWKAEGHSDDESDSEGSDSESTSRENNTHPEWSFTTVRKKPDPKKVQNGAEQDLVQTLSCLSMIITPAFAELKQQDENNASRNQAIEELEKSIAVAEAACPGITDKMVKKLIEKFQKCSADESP
Sequence of Tyrosine-protein kinase Lck (Homo sapiens) (P06239 2-509 limits assumed): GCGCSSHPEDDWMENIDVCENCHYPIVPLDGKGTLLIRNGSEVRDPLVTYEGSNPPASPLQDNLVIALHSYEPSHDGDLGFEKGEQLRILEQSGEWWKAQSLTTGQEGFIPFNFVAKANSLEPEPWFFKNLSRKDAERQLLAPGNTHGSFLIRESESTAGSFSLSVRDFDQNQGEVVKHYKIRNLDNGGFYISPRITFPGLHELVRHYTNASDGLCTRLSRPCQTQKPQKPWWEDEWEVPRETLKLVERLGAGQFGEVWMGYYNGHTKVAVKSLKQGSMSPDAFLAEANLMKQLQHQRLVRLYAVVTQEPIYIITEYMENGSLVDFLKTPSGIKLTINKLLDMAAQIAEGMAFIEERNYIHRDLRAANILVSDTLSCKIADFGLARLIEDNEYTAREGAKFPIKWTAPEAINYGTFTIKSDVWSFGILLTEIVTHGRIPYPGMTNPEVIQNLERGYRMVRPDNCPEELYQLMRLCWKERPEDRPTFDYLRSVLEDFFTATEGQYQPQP
Sequence of SRSF protein kinase 1 (Homo sapiens) (Q96SB4 whole entry): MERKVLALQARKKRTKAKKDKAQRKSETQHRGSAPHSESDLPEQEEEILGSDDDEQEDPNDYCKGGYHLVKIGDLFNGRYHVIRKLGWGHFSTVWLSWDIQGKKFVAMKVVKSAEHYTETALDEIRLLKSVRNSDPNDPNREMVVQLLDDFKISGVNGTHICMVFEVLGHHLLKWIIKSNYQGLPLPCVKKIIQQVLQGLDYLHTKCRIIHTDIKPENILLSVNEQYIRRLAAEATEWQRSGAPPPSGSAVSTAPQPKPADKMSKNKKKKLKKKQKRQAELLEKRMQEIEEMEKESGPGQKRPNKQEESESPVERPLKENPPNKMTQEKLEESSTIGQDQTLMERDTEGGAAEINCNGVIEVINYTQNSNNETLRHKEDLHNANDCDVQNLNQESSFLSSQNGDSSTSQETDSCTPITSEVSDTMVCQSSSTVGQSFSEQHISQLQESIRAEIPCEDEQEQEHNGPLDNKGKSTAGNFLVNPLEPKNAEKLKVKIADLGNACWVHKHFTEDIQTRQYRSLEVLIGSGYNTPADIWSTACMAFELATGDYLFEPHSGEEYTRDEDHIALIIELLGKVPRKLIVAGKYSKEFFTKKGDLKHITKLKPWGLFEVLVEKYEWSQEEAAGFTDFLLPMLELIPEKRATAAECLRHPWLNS
Sequence of Ephrin type-B receptor 4 (Homo sapiens) (P54760 whole entry): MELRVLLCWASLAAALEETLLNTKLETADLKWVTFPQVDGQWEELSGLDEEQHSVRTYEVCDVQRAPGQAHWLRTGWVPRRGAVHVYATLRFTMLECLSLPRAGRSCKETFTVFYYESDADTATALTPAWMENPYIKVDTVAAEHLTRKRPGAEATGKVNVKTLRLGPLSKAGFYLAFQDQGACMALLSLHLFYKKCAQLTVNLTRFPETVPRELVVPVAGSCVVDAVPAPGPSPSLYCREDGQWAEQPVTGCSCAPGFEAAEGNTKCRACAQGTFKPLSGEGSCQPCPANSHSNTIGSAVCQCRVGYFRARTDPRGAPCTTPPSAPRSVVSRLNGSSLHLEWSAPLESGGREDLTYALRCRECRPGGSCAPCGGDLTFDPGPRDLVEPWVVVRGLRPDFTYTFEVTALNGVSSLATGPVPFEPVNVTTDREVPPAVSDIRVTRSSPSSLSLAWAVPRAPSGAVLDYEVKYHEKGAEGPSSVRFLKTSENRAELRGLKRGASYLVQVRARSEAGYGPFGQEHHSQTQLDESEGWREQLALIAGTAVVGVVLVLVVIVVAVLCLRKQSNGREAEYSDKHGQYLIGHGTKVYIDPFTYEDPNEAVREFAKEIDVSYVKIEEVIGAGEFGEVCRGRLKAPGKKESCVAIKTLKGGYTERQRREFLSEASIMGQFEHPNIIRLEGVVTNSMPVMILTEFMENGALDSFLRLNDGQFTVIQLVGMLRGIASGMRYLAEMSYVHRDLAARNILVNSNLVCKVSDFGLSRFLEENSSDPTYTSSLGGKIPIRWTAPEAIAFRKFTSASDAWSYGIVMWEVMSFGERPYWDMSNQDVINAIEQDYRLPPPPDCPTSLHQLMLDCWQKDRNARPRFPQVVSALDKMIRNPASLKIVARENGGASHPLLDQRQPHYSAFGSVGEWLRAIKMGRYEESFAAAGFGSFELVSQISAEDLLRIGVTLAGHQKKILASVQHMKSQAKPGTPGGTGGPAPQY
Sequence of Serine/threonine-protein kinase Nek6 (Homo sapiens) (Q9HC98 whole entry): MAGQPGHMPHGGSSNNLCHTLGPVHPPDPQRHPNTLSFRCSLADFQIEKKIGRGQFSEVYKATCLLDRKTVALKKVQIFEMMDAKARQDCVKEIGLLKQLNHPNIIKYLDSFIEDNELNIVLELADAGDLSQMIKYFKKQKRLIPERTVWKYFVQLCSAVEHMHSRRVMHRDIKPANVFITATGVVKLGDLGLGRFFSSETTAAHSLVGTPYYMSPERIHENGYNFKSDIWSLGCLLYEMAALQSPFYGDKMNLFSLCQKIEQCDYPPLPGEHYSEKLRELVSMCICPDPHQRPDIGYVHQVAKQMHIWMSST

Usually IC50 stands for the midpoint of a concentration-inhibition curve. High values mean a need for much substance, low ones inhibition by little substance. As for `Cc1ccc(-c2cc(C(=O)Nc3ccnc(Cl)c3)nn2-c2ccc3ccccc3n2)cc1`, the result in experiment [1] and in experiment [17] was Active. The Activity in experiment [2] came to 89%; in experiment [4], 99%; in experiment [5] it was 101%; in [6], 70%; in experiment [7] it was 92%; in [8], 105%. For the same molecule, the Activity came to 97% in experiment [9]; 120% in experiment [11]; 99% in experiment [12]; 108% in experiment [13]; 115% in experiment [14]; 115% in experiment [15]. Moreover, the Activity in [16] was found to be 74%; in experiment [18] it was 125%; in [19], 116%; in [20], 104%; in [21], 90%; in experiment [22], 110%. Besides, in experiment [3], the inhibition result was “inactive”. In [10], this molecule displayed an IC50 of 1.1 µM.
